From ChEMBL document CHEMBL1914320, “C4-alkylthiols with activity against Moraxella catarrhalis and Mycobacterium tuberculosis” (Bioorg Med Chem, 2011)
Active and inactive are the calls of the source. No cut-off for these calls is given here.

Assays:
[1] = test system: Moraxella catarrhalis; assay: Antibacterial activity against beta-lactamase producing Moraxella catarrhalis isolate 5 at 10 ug/disc after overnight incubation by disc diffusion assay; assay type: functional; settings: for zone of inhibition at 10 µg/disc: read-out: IZ
Outline: (§1)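 Isolates were held at −80 °C. Five colonies were suspended in Mueller-Hinton broth to a 0.5 McFarland density and swabbed onto MH agar. Discs carried 10 μg compound, applied in methanol and dried at room temperature. Plates were incubated overnight at 37 °C, and the zone of inhibition was measured in mm from the disc edge. Controls were methanol-only and penicillin discs. Run blinded, in triplicate.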

[2] = test system: Mycobacterium tuberculosis; assay: Antimycobacterial activity against wild type Mycobacterium tuberculosis H37Rv at 200 ug/ml by Alamar blue assay; assay type: functional, organism-based
[3] = test system: Moraxella catarrhalis; assay: Antibacterial activity against beta-lactamase producing Moraxella catarrhalis isolate 3 at 500 ug/ml after overnight incubation by disc diffusion assay; assay type: functional, organism-based
[4] = test system: Enterococcus faecalis; assay: Antibacterial activity against non-beta-lactamase producing Enterococcus faecalis ATCC 29212 after 48 hrs by microdilution broth method; assay type: functional, organism-based
Outline: (§2)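 Broth microdilution followed CLSI guidelines. Compound was dissolved in 95% ethanol, diluted at least 10-fold into Mueller-Hinton broth, then serially two-fold diluted from 500 to 15.6 μg/mL. Actively growing culture was added at 5 × 10^5 cells/mL. Plates ran 48 h at 37 °C, scored for visible growth at 24 and 48 h. MIC was the lowest concentration without growth. For MBC, 10 μL from each clear well was plated on MH agar. Controls were ethanol and penicillin. Triplicate.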

[5] = test system: Moraxella catarrhalis; assay: Antibacterial activity against beta-lactamase producing Moraxella catarrhalis isolate 5 at 500 ug/ml after overnight incubation by disc diffusion assay; assay type: functional, organism-based
[6] = test system: Enterococcus faecalis; assay: Antibacterial activity against non-beta-lactamase producing Enterococcus faecalis ATCC 29212 at 10 ug/disc after overnight incubation by disc diffusion assay; assay type: functional, organism-based; outline: as §1
[7] = test system: Moraxella catarrhalis; assay: Antibacterial activity against beta-lactamase producing Moraxella catarrhalis isolate 6 at 500 ug/ml after overnight incubation by disc diffusion assay; assay type: functional, organism-based
[8] = test system: Pseudomonas aeruginosa; assay: Antibacterial activity against non-beta-lactamase producing Pseudomonas aeruginosa ATCC 27853 after 48 hrs by microdilution broth method; assay type: functional, organism-based; outline: as §2
[9] = test system: Moraxella catarrhalis; assay: Antibacterial activity against beta-lactamase producing Moraxella catarrhalis isolate 1 at 10 ug/disc after overnight incubation by disc diffusion assay; assay type: functional; settings: for zone of inhibition at 10 µg/disc: read-out: IZ; outline: as §1
[10] = test system: Moraxella catarrhalis; assay: Antibacterial activity against beta-lactamase producing Moraxella catarrhalis isolate 3 at 10 ug/disc after overnight incubation by disc diffusion assay; assay type: functional; outline: as §1
[11] = test system: Moraxella catarrhalis; assay: Antibacterial activity against beta-lactamase producing Moraxella catarrhalis isolate 2 at 10 ug/disc after overnight incubation by disc diffusion assay; assay type: functional; settings: for zone of inhibition at 10 µg/disc: read-out: IZ; outline: as §1
[12] = test system: Staphylococcus aureus; assay: Antibacterial activity against non-beta-lactamase producing Staphylococcus aureus ATCC 25923 at 10 ug/disc after overnight incubation by disc diffusion assay; assay type: functional, organism-based; outline: as §1
[13] = test system: Moraxella catarrhalis; assay: Antibacterial activity against beta-lactamase producing Moraxella catarrhalis isolate 2 at 500 ug/ml after overnight incubation by disc diffusion assay; assay type: functional, organism-based
[14] = test system: Escherichia coli; assay: Antibacterial activity against non-beta-lactamase producing Escherichia coli ATCC 25922 after 48 hrs by microdilution broth method; assay type: functional, organism-based; outline: as §2
[15] = test system: Staphylococcus aureus; assay: Antibacterial activity against non-beta-lactamase producing Staphylococcus aureus ATCC 25923 after 48 hrs by microdilution broth method; assay type: functional, organism-based; outline: as §2
[16] = test system: Moraxella catarrhalis; assay: Antibacterial activity against beta-lactamase producing Moraxella catarrhalis isolate 4 at 500 ug/ml after overnight incubation by disc diffusion assay; assay type: functional, organism-based
[17] = test system: Moraxella catarrhalis; assay: Antibacterial activity against beta-lactamase producing Moraxella catarrhalis isolate 4 at 10 ug/disc after overnight incubation by disc diffusion assay; assay type: functional; settings: for zone of inhibition at 10 µg/disc: read-out: IZ; outline: as §1
[18] = test system: Pseudomonas aeruginosa; assay: Antibacterial activity against non-beta-lactamase producing Pseudomonas aeruginosa ATCC 27853 at 10 ug/disc after overnight incubation by disc diffusion assay; assay type: functional, organism-based; outline: as §1
[19] = test system: Escherichia coli; assay: Antibacterial activity against non-beta-lactamase producing Escherichia coli ATCC 25922 at 10 ug/disc after overnight incubation by disc diffusion assay; assay type: functional, organism-based; outline: as §1

Compound | inhibition zone (IZ) [1] | antimycobacterial activity (active/not active) [2] | antibacterial activity (active/not active) [3] | Activity [4] | antibacterial activity (active/not active) [5] | Activity [6] | antibacterial activity (active/not active) [7] | Activity [8] | inhibition zone (IZ) [9] | inhibition zone (IZ) [10] | inhibition zone (IZ) [11] | Activity [12] | antibacterial activity (active/not active) [13] | Activity [14] | Activity [15] | antibacterial activity (active/not active) [16] | inhibition zone (IZ) [17] | Activity [18] | Activity [19] | other results
O=C1CC(Sc2cccs2)N1S(=O)(=O)O (racemic) | inactive | Active | Active | inactive | Active | inactive | Active | inactive | inactive | inactive | inactive | inactive | Active | inactive | inactive | Active | inactive | inactive | inactive | –
CCC(C=O)(CC)SSC(C=O)(CC)CC | – | – | – | inactive | – | inactive | – | inactive | – | inactive | – | inactive | – | inactive | inactive | – | – | inactive | inactive | zone of inhibition at 10 µg/disc [1]: 10 mm; zone of inhibition at 10 µg/disc [9]: 10 mm; zone of inhibition at 10 µg/disc [11]: 10 mm; zone of inhibition at 10 µg/disc [17]: 5 mm
CCOC(=O)CN1C(=O)C(OC)C1C(S)(CC)CC (racemic) | – | inactive | inactive | inactive | inactive | inactive | inactive | inactive | – | – | – | inactive | inactive | inactive | inactive | inactive | – | inactive | inactive | –
CCOC(=O)CN1C(=O)C(OC)C1C(C)(C)SSC (racemic) | inactive | Active | Active | inactive | Active | inactive | Active | inactive | inactive | inactive | inactive | inactive | Active | inactive | inactive | Active | inactive | inactive | inactive | –
O=C1CC(SCCO)N1 (racemic) | – | inactive | inactive | inactive | inactive | inactive | inactive | inactive | – | – | – | inactive | inactive | inactive | inactive | inactive | – | inactive | inactive | –
O=C1CC(Sc2ccccc2)N1 (racemic) | inactive | inactive | inactive | inactive | inactive | inactive | inactive | inactive | inactive | inactive | inactive | inactive | inactive | inactive | inactive | inactive | inactive | inactive | inactive | –
CCOC(=O)CN1C(=O)C(OC)C1C(CC)(CC)SSC(C=O)(CC)CC (racemic) | – | Active | Active | inactive | Active | inactive | Active | inactive | – | inactive | inactive | inactive | Active | inactive | inactive | Active | inactive | inactive | inactive | zone of inhibition at 10 µg/disc [1]: 3 mm; zone of inhibition at 10 µg/disc [9]: 20 mm
CCC(S)(CC)CO | – | – | – | inactive | – | inactive | – | inactive | – | inactive | – | inactive | – | inactive | inactive | – | – | inactive | inactive | zone of inhibition at 10 µg/disc [1]: 12 mm; zone of inhibition at 10 µg/disc [9]: 5 mm; zone of inhibition at 10 µg/disc [11]: 3 mm; zone of inhibition at 10 µg/disc [17]: 3 mm
O=C1CC(Sc2ccc(S)cc2)N1S(=O)(=O)O (racemic) | – | Active | Active | inactive | Active | inactive | Active | inactive | – | – | – | inactive | Active | inactive | inactive | Active | – | inactive | inactive | –
O=C1CC(Sc2ccccc2)N1S(=O)(=O)O (racemic) | inactive | – | – | inactive | – | inactive | – | inactive | inactive | inactive | inactive | inactive | – | inactive | inactive | – | inactive | inactive | inactive | –
O=C1CC(SCCCO)N1 (racemic) | – | inactive | inactive | inactive | inactive | inactive | inactive | inactive | – | – | – | inactive | inactive | inactive | inactive | inactive | – | inactive | inactive | –
Nc1ccc(SC2CC(=O)N2)cc1 (racemic) | – | Active | Active | inactive | Active | inactive | Active | inactive | – | – | – | inactive | Active | inactive | inactive | Active | – | inactive | inactive | –
